Assay results reported in PubChem BioAssay AID488775 (The Scripps Research Institute Molecular Screening Center, 2010).
Activity calls are given as the source filed them.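 Rule for the calls: active = inhibition of the reporter signal above 10%; inactive = the rest.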

What follows are molecules tested on GAL4DBD-VP16 transactivation domain fusion (Human herpesvirus 1 VP16) (assay: GAL4-VP16 transactivation inhibitors, confirmation, counter-screen for LRH1 inverse agonist project, cell-based, luminescence, HEK293T, powder samples (AID 488775)). Conditions: HEK293T GAL4-VP16 UAS-luciferase reporter, 18-24 h; at 5 µM; stronger effect = higher value.
How it was run: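 Material: HEK293T cells with GAL4–VP16 fusion and UAS-luciferase reporter; control set: DMSO vehicle wells; measured by: luminescence from luciferase; doses: one dose, 5 µM nominal; read-out basis: percent inhibition from averaged fold change relative to DMSO vehicle wells; repeats: three replicates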
`C=CCN1CCN(c2cc(=O)n(C3CCCCC3)c(=O)[nH]2)CC1` was tested, and the inhibition was -48% (inactive). In the case of `O=c1cc(N2CCN(c3ccccc3)CC2)[nH]c(=O)n1Cc1ccc(F)cc1`, the inhibition is reported as -5% (inactive). Work on `O=c1cc(N2CCN(c3ncccc3C(F)(F)F)CC2)[nH]c(=O)n1C1CCCCC1` yielded an inhibition of 13%. With `CCOC(=O)N1CCN(c2cc(=O)n(C3CCCCC3)c(=O)[nH]2)CC1` the inhibition was -6% (inactive). In the case of `O=c1cc(N2CCN(c3nc(-c4ccccc4)ns3)CC2)[nH]c(=O)n1C1CCCCC1`, the inhibition is reported as -27% (inactive). With `CCn1c(=O)cc(N2CCN(Cc3ccccc3)CC2)[nH]c1=O` the inhibition was -10% (inactive). `N#CCn1c(N2CCN(c3cccc(C(F)(F)F)c3)CC2)cc(=O)n(C2CCCCC2)c1=O` was tested, and the inhibition was 2% (inactive). For `O=c1cc(N2CCCC2)[nH]c(=O)n1C1CCCCC1`, the inhibition was -6% (inactive). `O=c1cc(N2CCN(c3ccc(C(F)(F)F)cc3)CC2)[nH]c(=O)n1C1CCCCC1` was tested, and the inhibition was -5% (inactive). With `CC1CCN(c2cc(=O)n(Cc3ccc(F)cc3)c(=O)[nH]2)CC1` the inhibition was -7% (inactive). `O=c1cc(N2CCN(c3ncccc3Cl)CC2)[nH]c(=O)n1C1CCCCC1` showed an inhibition of 16%. For `CCn1c(=O)cc(N2CCN(c3ccc(F)cc3)CC2)[nH]c1=O`, the inhibition was -7% (inactive). `O=c1cc(N2CCN(c3ccccc3)CC2)[nH]c(=O)n1C1CCCCC1` was tested, and the inhibition was -16% (inactive). In the case of `CC(C)Cn1c(=O)cc(N2CCN(c3cccc(C(F)(F)F)c3)CC2)[nH]c1=O`, the inhibition is reported as 8% (inactive). Molecule `C=CCn1c(N2CCN(c3cccc(C(F)(F)F)c3)CC2)cc(=O)n(C2CCCCC2)c1=O` has an inhibition of 20%. In the case of `CC1CCN(c2cc(=O)n(C3CCCCC3)c(=O)[nH]2)CC1`, the inhibition is reported as 6% (inactive). `COc1ccc(N2CCN(c3cc(=O)n(C4CCCCC4)c(=O)[nH]3)CC2)cc1` was tested, and the inhibition was 1% (inactive). For `C=CCn1c(=O)cc(N2CCN(c3cccc(C(F)(F)F)c3)CC2)[nH]c1=O`, the inhibition was 1% (inactive). For `Cn1c(=O)cc(N2CCN(c3cccc(Cl)c3)CC2)[nH]c1=O`, the inhibition was -1% (inactive). For `O=c1cc(N2CCc3ccccc32)[nH]c(=O)n1C1CCCCC1`, the inhibition was -11% (inactive). In the case of `O=c1cc(N2CCN(Cc3ccc4c(c3)OCO4)CC2)[nH]c(=O)n1C1CCCCC1`, the inhibition is reported as -5% (inactive). In the case of `O=c1cc(N2CCN(c3cccc(C(F)(F)F)n3)CC2)[nH]c(=O)n1C1CCCCC1`, the inhibition is reported as 3% (inactive). In the case of `O=c1cc(N2CCN(Cc3ccc(Cl)cc3)CC2)[nH]c(=O)n1C1CCCCC1`, the inhibition is reported as -4% (inactive). `O=C(c1ccccc1)N1CCN(c2cc(=O)n(C3CCCCC3)c(=O)[nH]2)CC1` was tested, and the inhibition was 8% (inactive). For `O=c1cc(N2CCN(c3ccc(F)cc3)CC2)[nH]c(=O)n1C1CCCCC1`, the inhibition was -9% (inactive). With `O=c1cc(N2CCN(c3cc(C(F)(F)F)ccn3)CC2)[nH]c(=O)n1C1CCCCC1` the inhibition was -12% (inactive). In the case of `O=c1cc(N2CCN(c3ccccn3)CC2)[nH]c(=O)n1C1CCCCC1`, the inhibition is reported as -8% (inactive). Work on `O=c1cc(N2CCN(c3ccc(F)cc3F)CC2)[nH]c(=O)n1C1CCCCC1` yielded an inhibition of 26%. With `O=c1cc(N2CCN(c3cccc(Br)c3)CC2)[nH]c(=O)n1C1CCCCC1` the inhibition was -4% (inactive). In the case of `Cn1c(=O)cc(N2CCN(c3ccc(F)cc3)CC2)[nH]c1=O`, the inhibition is reported as -13% (inactive). For `Cc1ccc(Cl)cc1N1CCN(c2cc(=O)n(C3CCCCC3)c(=O)[nH]2)CC1`, the inhibition was 0% (inactive). In the case of `COC(=O)C1CCN(c2cc(=O)n(C3CCCCC3)c(=O)[nH]2)CC1`, the inhibition is reported as -12% (inactive). With `O=c1cc(N2CCN(c3cccc(Cl)c3Cl)CC2)[nH]c(=O)n1C1CCCCC1` the inhibition was -5% (inactive). For `O=c1cc(N2CCN(c3cccc(Cl)c3)CC2)[nH]c(=O)[nH]1`, the inhibition was 3% (inactive). `O=c1cc(N2CCN(c3nccc4occc34)CC2)[nH]c(=O)n1C1CCCCC1` was tested, and the inhibition was -4% (inactive). With `Cc1cc(C)cc(N2CCN(c3cc(=O)n(C4CCCCC4)c(=O)[nH]3)CC2)c1` the inhibition was -6% (inactive). With `O=c1cc(N2CCC(Cc3ccccc3)CC2)[nH]c(=O)n1C1CCCCC1` the inhibition was 26%. With `CCn1c(=O)cc(N2CCN(c3ccccc3)CC2)[nH]c1=O` the inhibition was -7% (inactive). With `O=c1cc(N2CCN(c3cccc(C(F)(F)F)c3)CC2)[nH]c(=O)n1Cc1ccccc1` the inhibition was 6% (inactive). With `CCn1c(=O)cc(N2CCN(c3cccc(C(F)(F)F)c3)CC2)[nH]c1=O` the inhibition was 1% (inactive). In the case of `O=c1cc(N2CCOCC2)[nH]c(=O)n1C1CCCCC1`, the inhibition is reported as 9% (inactive). In the case of `O=c1cc(N2CCN(c3cccc(C(F)(F)F)c3)CC2)n(Cc2ccccc2)c(=O)n1C1CCCCC1`, the inhibition is reported as -1% (inactive). With `O=c1cc(N2CCCCC2)[nH]c(=O)n1C1CCCCC1` the inhibition was 0% (inactive). In the case of `O=c1cc(N2CCN(c3cc(Cl)cc(Cl)c3)CC2)[nH]c(=O)n1C1CCCCC1`, the inhibition is reported as 1% (inactive). With `O=C(c1ccco1)N1CCN(c2cc(=O)n(C3CCCCC3)c(=O)[nH]2)CC1` the inhibition was 17%. `O=c1cc(N2CCN(C(c3ccccc3)c3ccccc3)CC2)[nH]c(=O)n1C1CCCCC1` was tested, and the inhibition was 11% (inactive). `Cc1ccc(C)n1CCN1CCN(c2cc(=O)n(C3CCCCC3)c(=O)[nH]2)CC1` gave an inhibition of 17%. In the case of `CCN1CCN(c2cc(=O)n(C3CCCCC3)c(=O)[nH]2)CC1`, the inhibition is reported as 0% (inactive). `O=c1cc(N2CCN(c3ccccc3C(F)(F)F)CC2)[nH]c(=O)n1C1CCCCC1` was tested, and the inhibition was 14%. For `O=c1cc(N2CCN(c3cccc(Cl)c3)CC2)[nH]c(=O)n1C1CCCCC1`, the inhibition was 1% (inactive). `CCn1c(=O)cc(N2CCN(C(=O)c3ccco3)CC2)[nH]c1=O` was tested, and the inhibition was 0% (inactive). With `O=c1cc(N2CCN(CCN3CCOCC3)CC2)[nH]c(=O)n1C1CCCCC1` the inhibition was 26%. For `O=c1cc(N2CCN(c3cccc(Cl)n3)CC2)[nH]c(=O)n1C1CCCCC1`, the inhibition was -7% (inactive). In the case of `O=c1cc(N2CCN(c3cccc(C(F)(F)F)c3)CC2)[nH]c(=O)n1-c1ccccc1`, the inhibition is reported as -3% (inactive). `CCn1c(=O)cc(N2CCN(c3cccc(Cl)c3)CC2)[nH]c1=O` was tested, and the inhibition was 5% (inactive). With `O=c1cc(N2CCN(c3cccc(C(F)(F)F)c3)CC2)[nH]c(=O)n1C1CCCCC1` the inhibition was -6% (inactive). With `O=c1cc(N2CCN(c3ccccc3Cl)CC2)[nH]c(=O)n1C1CCCCC1` the inhibition was 1% (inactive). For `O=c1cc(N2CCN(C3CCCCC3)CC2)[nH]c(=O)n1C1CCCCC1`, the inhibition was 0% (inactive). With `O=c1cc(N2CCN(c3ccnc4cc(Cl)ccc34)CC2)[nH]c(=O)n1C1CCCCC1` the inhibition was 7% (inactive).
